ChEMBL document CHEMBL3102784, “Salicylanilide diethyl phosphates: synthesis, antimicrobial activity and cytotoxicity” (Bioorg Med Chem, 2014)
pIC50: −log10 of the molar value. Values after ≈ are worked out from the molar mass of the structure shown. Active and inactive are the calls of the source. The rule behind the calls is not given here.

Legend:
[1] = tested on: Staphylococcus epidermidis; experiment: Antibacterial activity against Staphylococcus epidermidis H 6966/08 after 48 hrs by broth microdilution method; format: functional; settings: H 6966/08, 48 h
Outline: (§1)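 Broth microdilution in Mueller–Hinton broth, compounds dissolved in DMSO, tested over a dilution series from 500 downward. MIC taken as ≥95% growth reduction (IC95) versus drug-free control. Benzylpenicillin comparator. Readings at 24 and 48 h.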

[2] = tested on: Aspergillus fumigatus; experiment: Antifungal activity against Aspergillus fumigatus 231 after 48 hrs by broth microdilution method; format: functional; settings: Aspergillus fumigatus, 231, 48 h
Outline: (§2)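 Broth microdilution in RPMI 1640 with glutamine, fluconazole as reference. For yeasts, MIC is ≥80% growth reduction (IC80) versus control. For filamentous fungi, the value is expressed as IC50. Readings at 24 and 48 h.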

[3] = tested on: Enterococcus sp.; experiment: Antibacterial activity against Enterococcus sp. J 14365/08 at 500 micromol/L after 24 to 48 hrs by broth microdilution method; format: functional, organism-based; outline: as §1
[4] = tested on: Mycobacterium tuberculosis; experiment: Antimycobacterial activity against Mycobacterium tuberculosis H37Rv My 331/88 after 21 days; format: functional; settings: H37Rv My 331/88, 504 h
Outline: (§3)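 Micromethod MIC in Šula's semisynthetic medium at 37 °C. Compounds added in DMSO at 1000 down to 0.032 µmol/L. Isoniazid standard in sterile water at 0.5–250 µmol/L. Inocula: H37Rv 10^3, M. avium 10^5, M. kansasii 10^4. Read at 14 and 21 d, plus 7 d for M. kansasii.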

[5] = tested on: Staphylococcus aureus; experiment: Antibacterial activity against methicillin-resistant Staphylococcus aureus H 5996/08 after 24 hrs by broth microdilution method; format: functional; settings: H 5996/08, 24 h; outline: as §1
[6] = tested on: Mycobacterium kansasii; experiment: Antimycobacterial activity against Mycobacterium kansasii My 235/80 after 21 days; format: functional; settings: My 235/80, 504 h; outline: as §3
[7] = tested on: Aspergillus fumigatus; experiment: Antifungal activity against Aspergillus fumigatus 231 after 24 hrs by broth microdilution method; format: functional; settings: Aspergillus fumigatus, 231, 24 h; outline: as §2
[8] = tested on: HepG2; experiment: Cytotoxicity against human HepG2 cells after 24 hrs by CellTiter assay; format: cell-based; settings: HepG2, 24 h
Outline: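 HepG2 cells (passage 27–33) in MEM with 10% FBS, L-glutamine and NEAA, seeded at 1×10^4 per well. Treated next day with compounds at 0.1–100 µM (or 0.1–25 µmol/L), triplicates, <1% DMSO, for 24 h at 37 °C, 5% CO2. MTS reagent added for 2 h, absorbance read at 490 nm. IC50 taken against untreated (100%) and 10% DMSO (0%) controls.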

[9] = tested on: Mycobacterium kansasii; experiment: Antimycobacterial activity against Mycobacterium kansasii 6509/96 after 21 days; format: functional; settings: 6509/96, 504 h; outline: as §3
[10] = tested on: Klebsiella pneumoniae; experiment: Antibacterial activity against Klebsiella pneumoniae D 11750/08 at 500 micromol/L after 24 to 48 hrs by broth microdilution method; format: functional, organism-based; outline: as §1
[11] = tested on: Trichophyton mentagrophytes; experiment: Antifungal activity against Trichophyton mentagrophytes 445 after 72 hrs by broth microdilution method; format: functional; settings: Trichophyton mentagrophytes, 445, 72 h
Outline: (§4)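 Filamentous dermatophyte tested by broth microdilution in RPMI 1640 with glutamine, fluconazole as reference. Value expressed as IC50 relative to growth control. Read at 72 and 120 h.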

[12] = tested on: Staphylococcus epidermidis; experiment: Antibacterial activity against Staphylococcus epidermidis H 6966/08 after 24 hrs by broth microdilution method; format: functional; settings: H 6966/08, 24 h; outline: as §1
[13] = tested on: Mycobacterium avium; experiment: Antimycobacterial activity against isoniazid, rifampicin, ethambutol and ofloxacin-resistant Mycobacterium avium My 330/88 after 14 days; format: functional; settings: My 330/88, 336 h; outline: as §3
[14] = tested on: Trichosporon asahii; experiment: Antifungal activity against Trichosporon asahii 1188 after 48 hrs by broth microdilution method; format: functional; settings: Trichosporon asahii, 1188, 48 h; outline: as §2
[15] = tested on: Candida tropicalis; experiment: Antifungal activity against Candida tropicalis 156 at 500 micromol/L after 24 to 48 hrs by broth microdilution method; format: functional, organism-based; outline: as §2
[16] = tested on: Trichophyton mentagrophytes; experiment: Antifungal activity against Trichophyton mentagrophytes 445 after 120 hrs by broth microdilution method; format: functional; settings: Trichophyton mentagrophytes, 445, 120 h; outline: as §4
[17] = tested on: Candida albicans; experiment: Antifungal activity against Candida albicans ATCC 44859 after 48 hrs by broth microdilution method; format: functional; settings: ATCC 44859, 48 h; outline: as §2
[18] = tested on: Trichosporon asahii; experiment: Antifungal activity against Trichosporon asahii 1188 after 24 hrs by broth microdilution method; format: functional; settings: Trichosporon asahii, 1188, 24 h; outline: as §2
[19] = tested on: Lichtheimia corymbifera; experiment: Antifungal activity against Absidia corymbifera 272 after 24 hrs by broth microdilution method; format: functional; settings: Lichtheimia corymbifera, 272, 24 h; outline: as §2
[20] = tested on: Mycobacterium kansasii; experiment: Antimycobacterial activity against Mycobacterium kansasii 6509/96 after 7 days; format: functional; settings: 6509/96, 168 h; outline: as §3
[21] = tested on: Mycobacterium kansasii; experiment: Antimycobacterial activity against Mycobacterium kansasii 6509/96 after 14 days; format: functional; settings: 6509/96, 336 h; outline: as §3
[22] = tested on: Mycobacterium kansasii; experiment: Antimycobacterial activity against Mycobacterium kansasii My 235/80 after 7 days; format: functional; settings: My 235/80, 168 h; outline: as §3
[23] = tested on: Pseudomonas aeruginosa; experiment: Antibacterial activity against Pseudomonas aeruginosa CCM 1961 at 500 micromol/L after 24 to 48 hrs by broth microdilution method; format: functional, organism-based; outline: as §1
[24] = tested on: Mycobacterium kansasii; experiment: Antimycobacterial activity against Mycobacterium kansasii My 235/80 after 14 days; format: functional; settings: My 235/80, 336 h; outline: as §3
[25] = tested on: Pichia kudriavzevii; experiment: Antifungal activity against Candida krusei E28 after 24 hrs by broth microdilution method; format: functional; settings: E28, 24 h; outline: as §2
[26] = tested on: Nakaseomyces glabratus; experiment: Antifungal activity against Candida glabrata 20/I at 500 micromol/L after 24 to 48 hrs by broth microdilution method; format: functional, organism-based; outline: as §2
[27] = tested on: Klebsiella pneumoniae; experiment: Antibacterial activity against ESBL-positive Klebsiella pneumoniae J 14368/08 at 500 micromol/L after 24 to 48 hrs by broth microdilution method; format: functional, organism-based; outline: as §1
[28] = tested on: Candida albicans; experiment: Antifungal activity against Candida albicans ATCC 44859 after 24 hrs by broth microdilution method; format: functional; settings: ATCC 44859, 24 h; outline: as §2
[29] = tested on: Lichtheimia corymbifera; experiment: Antifungal activity against Absidia corymbifera 272 after 48 hrs by broth microdilution method; format: functional; settings: Lichtheimia corymbifera, 272, 48 h; outline: as §2
[30] = tested on: Staphylococcus aureus; experiment: Antibacterial activity against methicillin-resistant Staphylococcus aureus H 5996/08 after 48 hrs by broth microdilution method; format: functional; settings: H 5996/08, 48 h; outline: as §1
[31] = tested on: Staphylococcus aureus; experiment: Antibacterial activity against Staphylococcus aureus CCM 4516/08 after 24 hrs by broth microdilution method; format: functional; settings: CCM 4516/08, 24 h; outline: as §1
[32] = tested on: Pichia kudriavzevii; experiment: Antifungal activity against Candida krusei E28 after 48 hrs by broth microdilution method; format: functional; settings: E28, 48 h; outline: as §2
[33] = tested on: Mycobacterium tuberculosis; experiment: Antimycobacterial activity against Mycobacterium tuberculosis H37Rv My 331/88 after 14 days; format: functional; settings: H37Rv My 331/88, 336 h; outline: as §3
[34] = tested on: Mycobacterium avium; experiment: Antimycobacterial activity against isoniazid, rifampicin, ethambutol and ofloxacin-resistant Mycobacterium avium My 330/88 after 21 days; format: functional; settings: My 330/88, 504 h; outline: as §3
[35] = tested on: Escherichia coli; experiment: Antibacterial activity against Escherichia coli CCM 4517 at 500 micromol/L after 24 to 48 hrs by broth microdilution method; format: functional, organism-based; outline: as §1
[36] = tested on: Staphylococcus aureus; experiment: Antibacterial activity against Staphylococcus aureus CCM 4516/08 after 48 hrs by broth microdilution method; format: functional; settings: CCM 4516/08, 48 h; outline: as §1

For `CCOP(=O)(OCC)Oc1cc(Cl)ccc1C(=O)Nc1cccc(C(F)(F)F)c1`, which MIC95 [1] is on record?
The MIC95 was 31.2 µM (≈ 14.1 µg/mL).

And the MIC50 [2]?
Its MIC50 is greater than 500 µM.

What about the Activity [3] of the same molecule?
The Activity was “inactive”.

What about the MIC [4] of the same molecule?
Its MIC is 4 µM (≈ 1.81 µg/mL).

And the MIC95 [5]?
The MIC95 was 31.2 µM (≈ 14.1 µg/mL).

And the MIC [6]?
Its MIC is 4 µM (≈ 1.81 µg/mL).

And the MIC50 [7]?
The MIC50 was greater than 500 µM.

And the pIC50 [8]?
The pIC50 was 5.41.

And the MIC [9]?
The MIC was 8 µM (≈ 3.61 µg/mL).

And the Activity [10]?
Its Activity is “inactive”.

What about the MIC50 [11] of the same molecule?
Its MIC50 is 31.2 µM (≈ 14.1 µg/mL).

And the MIC95 [12]?
Its MIC95 is 15.6 µM (≈ 7.06 µg/mL).

What about the MIC [13] of the same molecule?
The MIC was 16 µM (≈ 7.23 µg/mL).

What about the MIC80 [14] of the same molecule?
Its MIC80 is greater than 500 µM.

What about the Activity [15] of the same molecule?
Its Activity is “inactive”.

And the MIC50 [16]?
The MIC50 was 31.2 µM (≈ 14.1 µg/mL).

What about the MIC80 [17] of the same molecule?
The MIC80 was greater than 500 µM.

And the MIC80 [18]?
The MIC80 was greater than 500 µM.

And the MIC50 [19]?
The MIC50 was greater than 500 µM.

What about the MIC [20] of the same molecule?
The MIC was 4 µM (≈ 1.81 µg/mL).

What about the MIC [21] of the same molecule?
Its MIC is 8 µM (≈ 3.61 µg/mL).

And the MIC [22]?
Its MIC is 2 µM (≈ 0.904 µg/mL).

And the Activity [23]?
Its Activity is “inactive”.

What about the MIC [24] of the same molecule?
The MIC was 4 µM (≈ 1.81 µg/mL).

What about the MIC80 [25] of the same molecule?
The MIC80 was greater than 500 µM.

And the Activity [26]?
The Activity was “inactive”.

And the Activity [27]?
Its Activity is “inactive”.

And the MIC80 [28]?
Its MIC80 is greater than 500 µM.

What about the MIC50 [29] of the same molecule?
Its MIC50 is greater than 500 µM.

What about the MIC95 [30] of the same molecule?
Its MIC95 is 62.5 µM (≈ 28.2 µg/mL).

What about the MIC95 [31] of the same molecule?
Its MIC95 is 31.2 µM (≈ 14.1 µg/mL).

What about the MIC80 [32] of the same molecule?
The MIC80 was greater than 500 µM.

And the MIC [33]?
Its MIC is 4 µM (≈ 1.81 µg/mL).

And the MIC [34]?
Its MIC is 16 µM (≈ 7.23 µg/mL).

And the Activity [35]?
The Activity was “inactive”.

And the MIC95 [36]?
Its MIC95 is 62.5 µM (≈ 28.2 µg/mL).

What does the source list for `CCOP(=O)(OCC)Oc1ccc(Cl)cc1C(=O)Nc1ccc(Cl)cc1`?
MIC95 [1]: 250 µM (≈ 105 µg/mL); MIC50 [2]: > 500 µM; Activity [3]: inactive; MIC [4]: 4 µM (≈ 1.67 µg/mL); MIC95 [5]: 125 µM (≈ 52.3 µg/mL); MIC [6]: 8 µM (≈ 3.35 µg/mL); MIC50 [7]: > 500 µM; pIC50 [8]: 4.89; MIC [9]: 8 µM (≈ 3.35 µg/mL); Activity [10]: inactive; MIC50 [11]: 500 µM (≈ 209 µg/mL); MIC95 [12]: 125 µM (≈ 52.3 µg/mL); MIC [13]: 8 µM (≈ 3.35 µg/mL); MIC80 [14]: > 500 µM; Activity [15]: inactive; MIC50 [16]: 500 µM (≈ 209 µg/mL); MIC80 [17]: > 500 µM; MIC80 [18]: > 500 µM; MIC50 [19]: > 500 µM; MIC [20]: 8 µM (≈ 3.35 µg/mL); MIC [21]: 8 µM (≈ 3.35 µg/mL); MIC [22]: 8 µM (≈ 3.35 µg/mL); Activity [23]: inactive; MIC [24]: 8 µM (≈ 3.35 µg/mL); MIC80 [25]: > 500 µM; Activity [26]: inactive; Activity [27]: inactive; MIC80 [28]: > 500 µM; MIC50 [29]: > 500 µM; MIC95 [30]: 250 µM (≈ 105 µg/mL); MIC95 [31]: 62.5 µM (≈ 26.1 µg/mL); MIC80 [32]: > 500 µM; MIC [33]: 4 µM (≈ 1.67 µg/mL); MIC [34]: 8 µM (≈ 3.35 µg/mL); Activity [35]: inactive; MIC95 [36]: 125 µM (≈ 52.3 µg/mL)
